pIC50: −log10 of the molar value. The source made the active and inactive calls. The rule behind the calls is not given here.
Key:
[1] = test system: SK-OV-3; assay: Growth inhibition of human SKOV3 cells assessed as cell growth inhibition at 10 uM incubated for 48 hrs by sulforhodamine B assay; type: functional; settings: SK-OV-3, 48 h, read-out: GI
[2] = test system: ACHN; assay: Growth inhibition of human ACHN cells assessed as cell growth inhibition at 10 uM incubated for 48 hrs by sulforhodamine B assay; type: functional; settings: read-out: GI
[3] = Volume of distribution at steady state in Sprague-Dawley rat at 1 mg/kg, iv by LC-MS/MS analysis; type: ADME, organism-based; settings: in vivo, read-out: Vdss
Procedure, shortened: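 Male SD rats (199-214 g), three per route, single dose 1 mg/kg iv or 10 mg/kg po. Jugular blood (~200 μL) into heparinized tubes at set times; plasma by centrifugation, protein precipitation with acetonitrile containing verapamil and glibenclamide; drug measured by LC-MS/MS.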

[4] = test system: K562; assay: Antiproliferative activity against human K562 assessed as reduction in cell viability measured after 72 hrs using alamar blue based fluorescence method; type: functional; settings: K562, 72 h
Procedure, shortened: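 Leukemia lines grown in IMDM with penicillin/streptomycin, HL-60 with 20% FBS and K562 with 10% FBS, at 37 °C, 5% CO2. Cells in 96-well plates exposed to drug for 72 h. Alamar blue (1 mM solution) added for 5–6 h, fluorescence read at 530/590 nm.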

[5] = test system: NCI/ADR-RES; assay: Growth inhibition of human NCI/ADR-RES cells assessed as cell growth inhibition at 10 uM incubated for 48 hrs by sulforhodamine B assay; type: functional; settings: read-out: GI
[6] = Metabolic stability in human liver microsomes assessed as internal clearance at 1 uM preincubated for 10 mins followed by NADPH addition measured upto 60 mins by LC-MS/MS analysis; type: ADME, Microsome; settings: read-out: CLH
Procedure, shortened: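 Liver microsomes from male SD rat, dog or human at 0.5 mg/mL in 100 mM potassium phosphate pH 7.4 with 1 μM compound. Prewarmed 37 °C 10 min, started with 1 mM NADPH. Stopped at 0, 5, 10, 20, 40, 60 min with cold methanol containing glibenclamide internal standard; supernatant by LC–MS/MS; T1/2 and CLint derived.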

[7] = test system: HOP-92; assay: Growth inhibition of human HOP92 cells assessed as cell growth inhibition at 10 uM incubated for 48 hrs by sulforhodamine B assay; type: functional; settings: HOP-92, 48 h, read-out: GI
[8] = target: Histone deacetylase 5 (Homo sapiens) (UniProt Q9UQL6); assay: Inhibition of HDAC5 (unknown origin) using Fluor de Lys substrate by fluorescence assay relative to control
Procedure, shortened: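 Recombinant HDAC isoform assays run by a contract lab. Compounds in DMSO, 10-dose IC50 mode, 3-fold serial dilution from 50 μM. Duplicate runs; IC50 from curve fitting.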

Sequence of Histone deacetylase 5 (Homo sapiens) (Q9UQL6 whole entry, canonical isoform): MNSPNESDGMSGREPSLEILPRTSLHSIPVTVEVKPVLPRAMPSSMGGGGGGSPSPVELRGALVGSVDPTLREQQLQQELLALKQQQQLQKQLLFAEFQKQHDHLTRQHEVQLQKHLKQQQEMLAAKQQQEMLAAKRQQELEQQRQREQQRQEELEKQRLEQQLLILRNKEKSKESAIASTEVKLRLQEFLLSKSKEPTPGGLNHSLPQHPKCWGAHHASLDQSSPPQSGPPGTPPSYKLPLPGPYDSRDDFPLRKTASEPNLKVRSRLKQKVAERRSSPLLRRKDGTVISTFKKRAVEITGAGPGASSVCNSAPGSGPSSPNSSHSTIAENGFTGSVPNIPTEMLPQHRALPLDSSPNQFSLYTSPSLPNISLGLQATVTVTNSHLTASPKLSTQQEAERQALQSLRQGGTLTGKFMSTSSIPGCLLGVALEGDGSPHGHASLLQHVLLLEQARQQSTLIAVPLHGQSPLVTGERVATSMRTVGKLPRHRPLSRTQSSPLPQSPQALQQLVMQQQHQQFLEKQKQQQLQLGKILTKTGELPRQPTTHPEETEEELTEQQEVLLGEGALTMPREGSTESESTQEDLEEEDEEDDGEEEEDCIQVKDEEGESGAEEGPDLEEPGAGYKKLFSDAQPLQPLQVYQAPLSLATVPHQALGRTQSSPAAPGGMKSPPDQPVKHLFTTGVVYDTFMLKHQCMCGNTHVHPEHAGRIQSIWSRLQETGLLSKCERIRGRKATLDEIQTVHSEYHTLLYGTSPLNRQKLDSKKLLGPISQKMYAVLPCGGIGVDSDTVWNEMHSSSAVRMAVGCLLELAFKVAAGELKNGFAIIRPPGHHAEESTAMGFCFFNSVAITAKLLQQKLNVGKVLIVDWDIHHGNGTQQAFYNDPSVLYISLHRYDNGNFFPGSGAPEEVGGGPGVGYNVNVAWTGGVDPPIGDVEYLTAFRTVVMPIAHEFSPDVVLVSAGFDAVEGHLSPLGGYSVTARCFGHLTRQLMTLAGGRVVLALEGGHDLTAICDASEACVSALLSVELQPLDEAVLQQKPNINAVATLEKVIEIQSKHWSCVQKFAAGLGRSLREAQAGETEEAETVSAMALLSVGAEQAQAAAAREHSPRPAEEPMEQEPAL

Work on `Nc1cc(F)ccc1NC(=O)c1ccc(CNC(=O)/C=C2\NC(=O)c3ccccc32)cc1` yielded an inhibition of growth at 10 µM [1] of 29.5%, an inhibition of growth at 10 µM [2] of 15% and a Vd [3] of 0.493 L/kg. The pIC50 [4] was 6.71, the inhibition of growth at 10 µM [5] was 18% and the microsomal CLint at 1 µM [6] was 4.8 µL/min/mg. For the same compound, the inhibition of growth at 10 µM [7] was 58.6% and the inhibition [8] was “inactive”.
